The source of these data is publication PMC5532717 (ACS Central Science, 2017).

What all share (assay type): biochemical
The target in test [1] is T1, GANAB (Mus musculus, UniProt Q8BHN3).
T1 sequence (Q8BHN3 33-944): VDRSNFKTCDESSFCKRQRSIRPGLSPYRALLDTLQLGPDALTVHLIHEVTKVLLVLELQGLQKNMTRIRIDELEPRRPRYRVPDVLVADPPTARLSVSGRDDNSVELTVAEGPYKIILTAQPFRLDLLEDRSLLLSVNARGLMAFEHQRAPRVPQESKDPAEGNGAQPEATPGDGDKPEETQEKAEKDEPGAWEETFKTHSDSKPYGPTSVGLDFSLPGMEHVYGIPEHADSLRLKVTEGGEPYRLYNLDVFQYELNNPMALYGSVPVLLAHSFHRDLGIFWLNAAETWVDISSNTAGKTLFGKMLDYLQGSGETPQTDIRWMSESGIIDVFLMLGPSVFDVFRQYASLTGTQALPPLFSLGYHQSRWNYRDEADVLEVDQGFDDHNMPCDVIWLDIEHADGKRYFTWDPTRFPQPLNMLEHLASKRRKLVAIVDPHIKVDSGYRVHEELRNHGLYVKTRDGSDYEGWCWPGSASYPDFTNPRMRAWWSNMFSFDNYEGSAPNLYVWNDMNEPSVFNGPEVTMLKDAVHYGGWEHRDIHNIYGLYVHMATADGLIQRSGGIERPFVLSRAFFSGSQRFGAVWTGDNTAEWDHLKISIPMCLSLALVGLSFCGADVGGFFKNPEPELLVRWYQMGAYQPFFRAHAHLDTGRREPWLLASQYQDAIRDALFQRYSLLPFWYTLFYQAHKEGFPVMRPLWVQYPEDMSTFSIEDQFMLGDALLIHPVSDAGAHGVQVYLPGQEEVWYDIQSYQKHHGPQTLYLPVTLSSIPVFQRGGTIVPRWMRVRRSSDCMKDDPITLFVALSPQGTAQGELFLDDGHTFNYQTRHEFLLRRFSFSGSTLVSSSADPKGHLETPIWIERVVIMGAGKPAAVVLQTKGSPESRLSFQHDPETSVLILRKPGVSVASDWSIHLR
T1 sequence (O08795 15-521 partner): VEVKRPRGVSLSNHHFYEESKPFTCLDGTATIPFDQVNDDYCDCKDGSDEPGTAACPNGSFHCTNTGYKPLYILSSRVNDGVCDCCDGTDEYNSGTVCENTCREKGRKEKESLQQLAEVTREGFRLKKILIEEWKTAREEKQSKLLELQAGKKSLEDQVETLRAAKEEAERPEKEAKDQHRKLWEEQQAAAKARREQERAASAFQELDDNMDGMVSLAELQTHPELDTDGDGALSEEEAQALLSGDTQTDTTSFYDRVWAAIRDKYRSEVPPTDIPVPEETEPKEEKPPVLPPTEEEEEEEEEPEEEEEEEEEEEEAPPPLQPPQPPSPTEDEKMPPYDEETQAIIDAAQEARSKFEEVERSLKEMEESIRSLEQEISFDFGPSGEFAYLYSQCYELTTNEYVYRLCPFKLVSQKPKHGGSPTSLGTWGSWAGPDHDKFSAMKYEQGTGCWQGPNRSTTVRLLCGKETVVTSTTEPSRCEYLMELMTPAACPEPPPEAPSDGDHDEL
Nature of the test: Competitive ABPP against probe 13 in mouse gastrointestinal lysate. The settings on record: mouse intestine lysate, 1 h at 37 °C. The procedure, abridged:
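Mixed mouse duodenum, jejunum and ileum homogenates were made in 25 mM potassium phosphate pH 6.5 with protease inhibitors (40 μg protein). Held 5 min on ice in McIlvaine buffer pH 4 or 7. Incubated 1 h at 37 °C with test compound (final 150 to 0.005 μM, plus 0), then probe 13 for 30 min at 37 °C. Boiled in Laemmli buffer, 10% SDS–PAGE, Cy5 fluorescence scan.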

In test [2] the target is T2, GBA2 (Homo sapiens, UniProt Q9HCG7).
T2 sequence (Q9HCG7 1-927): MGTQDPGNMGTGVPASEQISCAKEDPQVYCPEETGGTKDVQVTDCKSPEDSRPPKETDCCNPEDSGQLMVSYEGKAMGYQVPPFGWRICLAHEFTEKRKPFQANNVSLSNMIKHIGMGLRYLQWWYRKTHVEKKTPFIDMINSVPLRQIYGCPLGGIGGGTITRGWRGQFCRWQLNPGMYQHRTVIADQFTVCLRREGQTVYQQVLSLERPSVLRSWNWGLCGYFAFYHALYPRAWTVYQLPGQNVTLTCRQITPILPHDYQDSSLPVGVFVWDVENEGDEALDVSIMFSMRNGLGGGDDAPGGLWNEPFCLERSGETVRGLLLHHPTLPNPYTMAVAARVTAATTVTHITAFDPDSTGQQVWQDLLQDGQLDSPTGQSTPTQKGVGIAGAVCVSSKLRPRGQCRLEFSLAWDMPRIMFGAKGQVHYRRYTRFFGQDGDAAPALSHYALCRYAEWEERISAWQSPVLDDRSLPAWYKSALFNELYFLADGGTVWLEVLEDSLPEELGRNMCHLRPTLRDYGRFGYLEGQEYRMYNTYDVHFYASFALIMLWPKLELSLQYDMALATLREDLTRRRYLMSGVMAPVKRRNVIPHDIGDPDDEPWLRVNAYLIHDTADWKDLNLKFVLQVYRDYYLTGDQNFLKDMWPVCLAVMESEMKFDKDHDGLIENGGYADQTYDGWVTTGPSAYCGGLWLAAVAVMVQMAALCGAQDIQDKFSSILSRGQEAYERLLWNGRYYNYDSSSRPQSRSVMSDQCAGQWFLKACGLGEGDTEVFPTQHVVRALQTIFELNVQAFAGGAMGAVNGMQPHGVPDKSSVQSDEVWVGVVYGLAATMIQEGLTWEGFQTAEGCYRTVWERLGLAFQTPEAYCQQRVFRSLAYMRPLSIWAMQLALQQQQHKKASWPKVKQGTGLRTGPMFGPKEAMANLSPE
Nature of the test: Competitive ABPP against β-glucosidase probe 14, GBA2+ HEK293T lysate. The following applies: 5 from 30 to 0 μM, 1 h at 37 °C, pH 5.8.

The target in test [3] is T3, GBA3 (Homo sapiens, UniProt Q9H227).
T3 sequence (Q9H227 1-469): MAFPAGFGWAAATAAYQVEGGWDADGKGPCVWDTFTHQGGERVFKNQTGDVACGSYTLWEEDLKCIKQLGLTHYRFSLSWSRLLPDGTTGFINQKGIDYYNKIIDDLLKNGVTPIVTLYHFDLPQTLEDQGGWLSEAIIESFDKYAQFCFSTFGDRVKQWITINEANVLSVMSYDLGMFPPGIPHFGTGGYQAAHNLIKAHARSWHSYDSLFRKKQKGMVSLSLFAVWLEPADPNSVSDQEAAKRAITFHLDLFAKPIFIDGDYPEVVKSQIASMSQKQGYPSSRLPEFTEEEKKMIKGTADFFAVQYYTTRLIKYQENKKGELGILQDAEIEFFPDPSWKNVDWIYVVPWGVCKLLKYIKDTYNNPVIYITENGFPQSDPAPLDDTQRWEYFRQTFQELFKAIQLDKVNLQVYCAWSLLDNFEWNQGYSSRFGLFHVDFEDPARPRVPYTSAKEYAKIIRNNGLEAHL
Nature of the test: Competitive ABPP against β-glucosidase probe 14, GBA3+ HEK293T lysate. The settings on record: 5 from 30 to 0 μM, 1 h at 37 °C, pH 6.0.

With `O=S1(=O)O[C@@H]2[C@H](O)[C@@H](O)[C@H](O)[C@@H](CO)[C@@H]2O1` [Compound 5, 1,6-epi-cyclophellitol cyclosulfate], the “inhibition of probe 13 labeling of GANAB” value in test [1] is “inhibited”. The “inhibition of probe 14 labeling of GBA2” value in test [2] is listed as “no inhibition”. Further, in test [3], the “inhibition of probe 14 labeling of GBA3” value is “no inhibition”.
